Tests used:
Mus musculus [1] = species on record: Mus musculus; assay: Inhibition of amyloid beta (1 to 42)-induced mPTP opening in mouse HT22 cells assessed as reduction in mitochondrial membrane potential loss by measuring green to red fluorescence ratio at 5 uM preincubated for 10 mins followed by amyloid beta (1 to 42) addition and measured every 1 hr for 3 hrs by JC1 staining based fluorescence assay relative to control; type: cell-based; design: scale not given: the % may be the effect or the level left
Procedure, shortened: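 HT-22 cells (30,000/well) were seeded one day before and loaded with 7.5 µM final JC-1 in phenol red-free Opti-MEM for 1 h 15 min at 37 °C, then washed with PBS. Compound (5 µM) was added for 10 min at 37 °C, then Aβ1-42 (5 µM). Red (ex/em 530/580 nm) and green (485/530 nm) fluorescence were read hourly for 3 h. Green/red ratio was expressed versus Aβ alone (100%), as mean of duplicates.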

HT-22 = assay: Toxicity in mouse HT22 cells assessed as ATP production level at 5 uM after 7 hrs by luciferase based assay relative to control; type: cell-based; settings: ht-22, 7 h
Procedure, shortened: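 HT-22 cells (10,000/well, seeded the day before; DMEM, 10% FBS, 37 °C, 5% CO2) were exposed to compound (5 µM per footnote) without Aβ for 7 h at 37 °C. Cells were lysed in 1% Triton X-100/TBST, equal protein (BCA) was taken, and ATP was measured with a luciferase kit. Result is % ATP production relative to vehicle; mean of duplicates.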

[2] = Cytotoxicity against mouse HT22 cells assessed as cell viability at 5 uM after 24 hrs by MTT assay relative to control; type: cell-based, HT-22; settings: read-out: Activity
Procedure, shortened: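 HT-22 cells (5000/well) got compound at 5 µM for 24 h at 37 °C. MTT was added for 2 h, then solubilizer (10% Triton X-100 in isopropanol, 0.1 M HCl) for 1 h at room temperature. Absorbance was read at 570 nm, vehicle-subtracted, and expressed as % viability; mean of duplicates.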

Mus musculus [3] = species on record: Mus musculus; assay: Inhibition of amyloid beta (1 to 42)-induced mPTP opening in mouse HT22 cells assessed as protection against amyloid beta (1 to 42)-induced deterioration of ATP production by measuring ATP recovery at 5 uM preincubated for 10 mins followed by amyloid beta (1 to 42) addition and measured after 7 hrs relative to control; type: cell-based; design: scale not given: the % may be the effect or the level left
Procedure, shortened: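 HT-22 cells (10,000/well, seeded the day before) got compound for 10 min at 37 °C, then Aβ1-42; per footnote, both were at 5 µM. After 7 h at 37 °C, cells were washed, lysed in 1% Triton X-100/TBST and protein-normalized by BCA. ATP was measured with a luciferase kit. Aβ-injured level was set to 0 and vehicle to 100% recovery; mean of duplicates.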

Mus musculus [4] = species on record: Mus musculus; assay: Inhibition of amyloid beta (1 to 42)-induced mPTP opening in mouse HT22 cells assessed as neuroprotective activity against amyloid beta (1 to 42)-induced toxicity at 5 uM measured after 24 hrs by MTT assay relative to control; type: cell-based
Procedure, shortened: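 HT-22 cells (5000/well) were pretreated with compound for 10 min, then Aβ1-42 was added, both at 5 µM, for 24 h at 37 °C. Viability was read by MTT (2 h; acidic Triton/isopropanol solubilization; A570). Aβ-treated viability was set to 0 and vehicle to 100% protection; mean of duplicates.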

SMILES | Activity (Mus musculus [1]) | other results
O=C(Nc1ccc(Cl)c(Cl)c1)Nc1ncccc1OCc1ccccc1Cl | 36% | Activity (HT-22): 123%; viability at 24 h, 5 µM [2]: 60%
O=C(Nc1ccccc1F)Nc1ncccc1OCc1ccc(Cl)cc1 | 27% | –
Cc1ccc(NC(=O)Nc2ncccc2OCc2cccc(Cl)c2)cc1 | 26% | Activity (HT-22): 108%; viability at 24 h, 5 µM [2]: 95%; Activity (Mus musculus [3]): 54%; percent protection against Aβ1-42 toxicity (Mus musculus [4]): 17%
O=C(Nc1ccccc1)Nc1ncccc1OCc1cccc(Cl)c1 | 14% | Activity (HT-22): 109%; viability at 24 h, 5 µM [2]: 98%; Activity (Mus musculus [3]): 90%; percent protection against Aβ1-42 toxicity (Mus musculus [4]): 31%
O=C(Nc1ccccc1F)Nc1ncccc1OCc1ccccc1 | 69% | –
O=C(Nc1ccccc1F)Nc1ncccc1OCc1ccc(F)cc1 | 27% | –
O=C(Nc1cccc(F)c1)Nc1ncccc1OCc1cccc(F)c1 | 34% | –
O=C(Nc1cccc(F)c1)Nc1ncccc1OCc1ccc(F)cc1 | 18% | –
O=C(Nc1ccc(C(F)(F)F)cc1)Nc1ncccc1OCc1cccc(F)c1 | 23% | –
NC(=O)CN1CCCC1=O [PIRACETAM] | – | Activity (HT-22): 88%; Activity (Mus musculus [3]): 127%; percent protection against Aβ1-42 toxicity (Mus musculus [4]): 29%
O=C(Nc1cccc(Cl)c1)Nc1ncccc1OCc1ccccc1Cl | 25% | Activity (HT-22): 124%; viability at 24 h, 5 µM [2]: 84%; Activity (Mus musculus [3]): 91%; percent protection against Aβ1-42 toxicity (Mus musculus [4]): 21%
O=C(NCc1ccccc1)Nc1ncccc1OCc1cccc(F)c1 | 9% | –
O=C(Nc1ccccc1F)Nc1ncccc1OCc1cccc(F)c1 | 23% | –
O=C(Nc1ccc(Cl)c(Cl)c1)Nc1ncccc1OCc1ccccc1 | 19% | –
O=C(Nc1cccc(Cl)c1)Nc1ncccc1OCc1cccc(Cl)c1 | 55% | –
O=C(Nc1cccc(F)c1)Nc1nccnc1OCc1ccccc1 | 111% | –
O=C(Nc1ccccc1)Nc1ncccc1OCc1cccc(F)c1 | 23% | –
O=C(Nc1ccccc1F)Nc1ncccc1OCc1cccc(Cl)c1 | 11% | Activity (HT-22): 104%; viability at 24 h, 5 µM [2]: 115%; Activity (Mus musculus [3]): 43%; percent protection against Aβ1-42 toxicity (Mus musculus [4]): 67%
Cc1ccc(NC(=O)Nc2nccnc2OCc2cccc(F)c2)cc1 | 96% | –
O=C(Nc1cccc(Cl)c1)Nc1ncccc1OCc1ccc(Cl)cc1 | 46% | –
O=C(Nc1cccc(F)c1)Nc1ncccc1OCc1ccc(Cl)cc1 | 15% | –

SMILES | Activity (Mus musculus [1]) | other results
O=C(Nc1ccc(C(F)(F)F)cc1)Nc1ncccc1OCc1ccc(Cl)cc1 | 91% | –
O=C(Nc1ncccc1OCc1cccc(Cl)c1)Nc1cccc2ccccc12 | 106% | –
O=C(Nc1ncccc1OCc1ccccc1Cl)Nc1cccc2ccccc12 | 77% | –
O=C(Nc1ccc(Cl)c(Cl)c1)Nc1ncccc1OCc1ccc(Cl)cc1 | 47% | –
Cc1ccc(NC(=O)Nc2ncccc2OCc2cccc(F)c2)cc1 | 22% | –
O=C(Nc1ccc(Cl)c(Cl)c1)Nc1ncccc1OCc1cccc(Cl)c1 | 10% | –
O=C(Nc1cccc(F)c1)Nc1ncccc1OCc1ccccc1Cl | 32% | Activity (HT-22): 106%; viability at 24 h, 5 µM [2]: 86%; Activity (Mus musculus [3]): 78%; percent protection against Aβ1-42 toxicity (Mus musculus [4]): 14%
O=C(Nc1ccccc1F)Nc1nccnc1OCc1ccccc1 | 123% | –
O=C(Nc1cccc(F)c1)Nc1ncccc1OCc1ccccc1 | 13% | –
O=C(Nc1ccc(Cl)c(Cl)c1)Nc1nccnc1OCc1cccc(F)c1 | 101% | –
O=C(Nc1cccc(F)c1)Nc1nccnc1OCc1cccc(F)c1 | 98% | –
O=C(Nc1ccc(Cl)c(Cl)c1)Nc1ncccc1OCc1cccc(F)c1 | 35% | –
Cc1ccc(NC(=O)Nc2ncccc2OCc2ccc(Cl)cc2)cc1 | 44% | –
O=C(Nc1ncccc1OCc1ccc(Cl)cc1)Nc1cccc2ccccc12 | 52% | –
O=C(Nc1cccc(Cl)c1)Nc1ncccc1OCc1ccc(F)cc1 | 91% | –
O=C(Nc1cccc(F)c1)Nc1ncccc1OCc1cccc(Cl)c1 | 13% | Activity (HT-22): 99%; viability at 24 h, 5 µM [2]: 91%; Activity (Mus musculus [3]): 69%; percent protection against Aβ1-42 toxicity (Mus musculus [4]): 38%
O=C(Nc1ccccc1F)Nc1ncccc1OCc1ccccc1Cl | 38% | –
Cc1ccc(NC(=O)Nc2ncccc2OCc2ccccc2Cl)cc1 | 22% | –
O=C(Nc1ccccc1)Nc1ncccc1OCc1ccccc1Cl | 80% | –
O=C(Nc1ccc(C(F)(F)F)cc1)Nc1ncccc1OCc1cccc(Cl)c1 | 27% | –
O=C(NCc1ccccc1)Nc1nccnc1OCc1cccc(F)c1 | 69% | –
